Calls of active or inactive are those of the source. No cut-off for these calls is given here.
How the values were obtained:
Pseudomonas aeruginosa [1] = test: Compound was tested for inhibition of Pseudomonas aeruginosa 18SH in combination with Ceftriaxone; type: functional
Summary of the method: (§1)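 MICs determined by serial 2-fold dilution in Mueller-Hinton broth with an inoculum of approximately 10⁵ cfu/mL. The test compound was combined with ceftriaxone.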

[2] = (§2) Compound was tested for inhibition of pTEM-4 from Escherichia coli in combination with Ceftriaxone; type: functional; summary of the method: as §1
[3] = (§3) Compound was tested for inhibition of TEM-1, class A of beta-lactamases.; type: functional, Escherichia coli
[4] = (§4) Compound was tested for inhibition of pTEM-3 from Escherichia coli in combination with Ceftriaxone; type: functional; summary of the method: as §1
[5] = (§5) Compound was tested for inhibition of TEM-3, class A of beta-lactamases.; type: functional, Escherichia coli
Bacillus licheniformis = test: Compound was tested for inhibition of Bacillus licheniformis 749/C, class A of beta-Lactamases.; type: functional, organism-based
Enterobacter cloacae [6] = test: Compound was tested for inhibition of Ent. cloacae 908R in combination with Ceftriaxone; type: functional; summary of the method: as §1
Citrobacter freundii [7] = test: Compound was tested for inhibition of Citrobacter freundii 1928 in combination with Ceftriaxone; type: functional; summary of the method: as §1
[8] = (§6) Compound was tested for inhibition of pTEM-4 from Escherichia coli in combination with Ceftriaxone (not active).; type: functional
Enterobacter cloacae [9] = test: Compound was tested for inhibition of Ent. cloacae 908R in combination with Ceftriaxone (expressed in MIC).; type: functional, organism-based; summary of the method: as §1
[10] = (§7) Compound was tested for inhibition of pTEM-3 from Escherichia coli in combination with Ceftriaxone (expressed in MIC).; type: functional
Citrobacter freundii [11] = test: (§8) Compound was tested for inhibition of Citrobacter freundii 1928 in combination with Ceftriaxone (expressed in MIC).; type: functional, organism-based
Pseudomonas aeruginosa [12] = test: Compound was tested for inhibition of Pseudomonas aeruginosa 18SH in combination with Ceftriaxone (expressed in MIC).; type: functional, organism-based; summary of the method: as §1
Citrobacter freundii [13] = test: Compound was tested for the half saturation constant derived from concentration dependence studies in Citrobacter freundii; type: organism-based
Summary of the method: (§9)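 Purified β-lactamases (C. freundii 1928, E. coli SNO3, TEM-3, SHV-2) reacted with inhibitor. K_S is the half-saturation constant for forming the acyl-enzyme complex, taken from the concentration dependence of that reaction. It was obtained together with the acylation rate k_on and the acyl-enzyme breakdown rate k_off, using previously published kinetic methods.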

Beta-lactamase L1 = Beta-lactamase L1 (Stenotrophomonas maltophilia, UniProt P52700); test: Compound was tested for inhibition of Beta-lactamase from Xanthomonas maltophila 328
Escherichia coli [14] = test: Compound was tested for the half saturation constant derived from concentration dependence studies in Escherichia coli TEM-3.; type: organism-based; summary of the method: as §9
Escherichia coli [15] = test: Compound was tested for the half saturation constant derived from concentration dependence studies in Escherichia coli SNO3.; type: organism-based; summary of the method: as §9
Escherichia coli [16] = test: Compound was tested for the half saturation constant derived from concentration dependence studies in Escherichia coli SHV-2.; type: organism-based; summary of the method: as §9
[17] = as §6; summary of the method: as §1
Beta-lactamase [18] = target: Beta-lactamase (Bacillus licheniformis, UniProt P00808); test: Compound was tested for inhibition of Bacillus licheniformis 749/C, class A of Beta-lactamase
[19] = target: Peptidoglycan D,D-transpeptidase MrdA (Escherichia coli K-12, UniProt P0AD65); test: Compound was tested for inhibition of Penicillin-binding protein 2 from Escherichia coli.
Beta-lactamase [20] = target: Beta-lactamase (Escherichia coli K-12, UniProt P00811); test: Compound was tested for inhibition of Escherichia coli AmpC, class C of Beta-lactamase
[21] = Compound was tested for inhibition of Penicillin-binding protein 1 from Staphylococcus aureus (Schoch).
[22] = target: T1, Penicillin-binding protein 1B (Escherichia coli K-12, UniProt P02919); test: Compound was tested for inhibition of Penicillin-binding protein 1b from Escherichia coli.
T1 sequence (P02919 whole entry): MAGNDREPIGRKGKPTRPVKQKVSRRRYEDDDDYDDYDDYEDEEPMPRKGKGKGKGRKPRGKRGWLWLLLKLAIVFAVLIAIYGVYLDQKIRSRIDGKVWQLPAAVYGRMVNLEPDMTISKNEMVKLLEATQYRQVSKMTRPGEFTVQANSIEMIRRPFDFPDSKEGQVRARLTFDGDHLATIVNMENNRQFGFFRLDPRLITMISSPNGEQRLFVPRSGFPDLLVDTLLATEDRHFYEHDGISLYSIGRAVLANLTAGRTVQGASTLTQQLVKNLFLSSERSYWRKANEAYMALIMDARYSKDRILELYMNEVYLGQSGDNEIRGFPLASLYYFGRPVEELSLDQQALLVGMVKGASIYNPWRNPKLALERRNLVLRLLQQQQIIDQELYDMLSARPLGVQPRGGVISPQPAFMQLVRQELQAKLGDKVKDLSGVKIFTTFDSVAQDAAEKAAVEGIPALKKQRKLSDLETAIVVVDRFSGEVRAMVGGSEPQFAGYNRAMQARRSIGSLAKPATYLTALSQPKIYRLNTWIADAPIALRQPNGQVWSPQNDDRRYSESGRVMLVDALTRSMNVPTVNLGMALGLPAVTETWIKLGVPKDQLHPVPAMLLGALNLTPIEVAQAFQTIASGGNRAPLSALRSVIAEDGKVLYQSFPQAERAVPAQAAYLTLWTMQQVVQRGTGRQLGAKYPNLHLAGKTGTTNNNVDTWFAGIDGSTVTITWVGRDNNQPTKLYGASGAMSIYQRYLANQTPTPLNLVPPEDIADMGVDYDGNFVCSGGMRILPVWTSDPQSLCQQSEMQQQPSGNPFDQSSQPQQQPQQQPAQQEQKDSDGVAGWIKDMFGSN
Summary of the method: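 Penicillin binding was assayed on membrane fragments from E. coli W3110 or S. aureus Schoch, using ¹⁴C-labeled benzylpenicillin as the probe. IC₅₀ values are reported in µM.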

[23] = as §7; summary of the method: as §1
Beta-lactamase [24] = target: Beta-lactamase (Citrobacter freundii, UniProt P05193); test: Compound was tested for inhibition of Citrobacter freundii 1928, class C of Beta-lactamase
[25] = as §3; parameters: species or system Escherichia coli
Beta-lactamase [26] = target: Beta-lactamase (Pseudomonas aeruginosa (strain ATCC 15692 / PAO1 / 1C / PRS 101 / LMG12228), UniProt P24735); test: Compound was tested for inhibition of Pseudomonas aeruginosa 18SH, class C of Beta-lactamase
[27] = target: Penicillin-binding protein 4 (Staphylococcus aureus, UniProt P72355); test: Compound was tested for inhibition of Penicillin-binding protein 4 from Staphylococcus aureus (Schoch).
[28] = as §5; parameters: species or system Escherichia coli
[29] = Compound was tested for inhibition of Penicillin-binding protein 2x from Streptococcus pneumoniae
Summary of the method: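 S. pneumoniae PBP 2x was assayed as recombinant soluble protein. IC₅₀ values are reported in µM.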

Escherichia coli [30] = test: as §4; summary of the method: as §1
Escherichia coli [31] = test: as §2; summary of the method: as §1
[32] = Compound was tested for inhibition of pTEM-4 from Escherichia coli in combination with Ceftriaxone; NA = Not active; summary of the method: as §1
Citrobacter freundii [33] = test: as §8; type: functional, organism-based; summary of the method: as §1; remark: listed apart in the source
Citrobacter freundii [34] = test: Compound was tested for inhibition of Citrobacter freundii 1928 in combination with Ceftriaxone; Not active; type: functional, organism-based; summary of the method: as §1

Beta-lactamase (Bacillus licheniformis, UniProt P00808), sequence (P00808 whole entry): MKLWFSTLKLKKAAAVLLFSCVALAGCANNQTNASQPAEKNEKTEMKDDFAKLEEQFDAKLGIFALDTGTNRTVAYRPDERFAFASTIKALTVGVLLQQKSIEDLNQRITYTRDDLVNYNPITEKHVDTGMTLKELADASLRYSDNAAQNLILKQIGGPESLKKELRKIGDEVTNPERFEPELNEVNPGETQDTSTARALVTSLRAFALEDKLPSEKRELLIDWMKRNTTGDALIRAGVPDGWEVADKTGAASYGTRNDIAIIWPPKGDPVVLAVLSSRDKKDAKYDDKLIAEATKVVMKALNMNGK
Beta-lactamase (Pseudomonas aeruginosa (strain ATCC 15692 / PAO1 / 1C / PRS 101 / LMG12228), UniProt P24735), sequence (P24735 whole entry): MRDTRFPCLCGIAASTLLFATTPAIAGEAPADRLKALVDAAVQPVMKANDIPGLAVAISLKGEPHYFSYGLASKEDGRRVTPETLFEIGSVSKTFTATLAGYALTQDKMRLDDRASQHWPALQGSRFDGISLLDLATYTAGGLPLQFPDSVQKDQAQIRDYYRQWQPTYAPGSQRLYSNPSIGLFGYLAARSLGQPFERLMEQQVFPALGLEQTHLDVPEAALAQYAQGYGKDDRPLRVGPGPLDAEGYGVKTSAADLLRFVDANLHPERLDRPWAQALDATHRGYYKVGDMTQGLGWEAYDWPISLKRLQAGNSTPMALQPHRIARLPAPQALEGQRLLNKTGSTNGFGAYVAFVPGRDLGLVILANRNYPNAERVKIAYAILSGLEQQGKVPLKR
Beta-lactamase (Escherichia coli K-12, UniProt P00811), sequence (P00811 whole entry): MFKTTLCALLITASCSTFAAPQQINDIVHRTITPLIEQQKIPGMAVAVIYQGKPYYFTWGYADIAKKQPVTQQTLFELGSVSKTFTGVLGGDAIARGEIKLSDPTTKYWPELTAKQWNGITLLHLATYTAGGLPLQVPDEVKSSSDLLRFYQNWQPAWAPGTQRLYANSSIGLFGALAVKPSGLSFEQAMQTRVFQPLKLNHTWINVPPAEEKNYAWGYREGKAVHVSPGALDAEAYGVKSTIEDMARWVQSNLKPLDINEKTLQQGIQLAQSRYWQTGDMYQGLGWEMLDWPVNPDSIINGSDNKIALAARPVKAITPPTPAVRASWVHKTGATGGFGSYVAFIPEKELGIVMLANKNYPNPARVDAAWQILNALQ
Beta-lactamase (Citrobacter freundii, UniProt P05193), sequence (P05193 whole entry): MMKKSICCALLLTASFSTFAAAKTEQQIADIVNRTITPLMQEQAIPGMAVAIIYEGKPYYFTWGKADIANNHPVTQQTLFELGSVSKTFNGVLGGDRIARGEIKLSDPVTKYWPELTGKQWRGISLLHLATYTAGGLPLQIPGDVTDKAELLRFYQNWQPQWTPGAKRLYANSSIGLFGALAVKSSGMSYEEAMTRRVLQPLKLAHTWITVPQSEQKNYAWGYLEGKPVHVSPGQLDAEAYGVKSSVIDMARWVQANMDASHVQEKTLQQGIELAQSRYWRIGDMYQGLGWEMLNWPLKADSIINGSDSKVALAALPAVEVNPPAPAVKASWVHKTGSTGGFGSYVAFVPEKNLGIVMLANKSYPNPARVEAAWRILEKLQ
Beta-lactamase L1, sequence (P52700 whole entry): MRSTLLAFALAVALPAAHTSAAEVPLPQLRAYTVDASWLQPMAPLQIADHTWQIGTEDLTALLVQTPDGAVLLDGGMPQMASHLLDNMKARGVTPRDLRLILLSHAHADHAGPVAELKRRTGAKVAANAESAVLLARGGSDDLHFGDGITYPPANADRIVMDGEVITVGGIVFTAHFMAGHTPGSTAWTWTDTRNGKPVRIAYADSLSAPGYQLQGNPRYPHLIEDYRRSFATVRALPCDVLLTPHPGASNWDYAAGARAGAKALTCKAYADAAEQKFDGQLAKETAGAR
Peptidoglycan D,D-transpeptidase MrdA, sequence (P0AD65 whole entry): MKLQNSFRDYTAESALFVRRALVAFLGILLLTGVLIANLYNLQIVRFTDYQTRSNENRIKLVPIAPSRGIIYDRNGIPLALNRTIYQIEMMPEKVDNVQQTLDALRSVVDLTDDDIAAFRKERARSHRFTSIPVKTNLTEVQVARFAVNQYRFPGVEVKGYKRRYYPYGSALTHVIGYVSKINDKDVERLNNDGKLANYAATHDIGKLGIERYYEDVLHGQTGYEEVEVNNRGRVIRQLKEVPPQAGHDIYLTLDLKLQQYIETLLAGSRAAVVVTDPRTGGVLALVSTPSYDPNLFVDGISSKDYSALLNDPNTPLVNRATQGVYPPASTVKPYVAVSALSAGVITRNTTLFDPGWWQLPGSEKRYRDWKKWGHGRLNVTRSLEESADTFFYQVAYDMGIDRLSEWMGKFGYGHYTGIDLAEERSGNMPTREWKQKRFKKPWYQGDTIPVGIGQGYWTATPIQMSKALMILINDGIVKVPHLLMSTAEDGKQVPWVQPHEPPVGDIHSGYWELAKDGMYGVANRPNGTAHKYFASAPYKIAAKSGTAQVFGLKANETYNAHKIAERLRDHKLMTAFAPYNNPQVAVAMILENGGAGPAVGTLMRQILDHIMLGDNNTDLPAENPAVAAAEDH

MIC (Pseudomonas aeruginosa [1]) | IC50 [3] | IC50 [5] | IC50 (Bacillus licheniformis) | MIC (Enterobacter cloacae [6]) | MIC (Citrobacter freundii [7]) | MIC (Enterobacter cloacae [9]) | MIC (Pseudomonas aeruginosa [12]) | IC50 (Beta-lactamase [18]) | IC50 (Beta-lactamase [20]) | IC50 [22] | IC50 (Beta-lactamase [24]) | IC50 [25] | IC50 (Beta-lactamase [26]) | IC50 [28] | Structure (SMILES) | also measured
> 16 mg/L | 12 µM | 0.18 µM | 4.4 µM | 16 mg/L | 8 mg/L |  |  |  |  |  |  |  |  |  | CON(C)C(=O)/C=C\[C@@]1(C)[C@H](C(=O)[O-])N2C(=O)C[C@H]2S1(=O)=O.[Na+] | MIC [2]: 2 mg/L; MIC [4]: 0.5 mg/L
> 16 mg/L |  |  |  | 16 mg/L | 16 mg/L |  |  | 0.54 µM | 2.7 µM | > 10000 µM | 0.41 µM | 13 µM | 8.9 µM | 0.054 µM | C[C@]1(/C=C\c2cncs2)[C@H](C(=O)[O-])N2C(=O)C[C@H]2S1(=O)=O.[Na+] | IC50 [29]: 4.8 µM; MIC (Escherichia coli [30]): 0.5 mg/L; MIC (Escherichia coli [31]): 4 mg/L
16 mg/L | 13 µM | 0.054 µM | 6 µM | 8 mg/L |  |  |  |  |  |  |  |  |  |  | C[C@]1(C=CC(N)=O)[C@H](C(=O)O)N2C(=O)C[C@H]2S1(=O)=O | NA (Citrobacter freundii [34]): inactive; MIC [2]: 0.5 mg/L; MIC [4]: < 0.25 mg/L
> 16 mg/L |  |  |  | 32 mg/L | 8 mg/L |  |  | 2.3 µM | 46 µM | > 10000 µM | 1 µM | 19 µM | 15 µM | 0.092 µM | C[C@]1(/C=C\c2ccccn2)[C@H](C(=O)[O-])N2C(=O)C[C@H]2S1(=O)=O.[Na+] | IC50 [21]: 15 µM; IC50 [29]: 4.5 µM; MIC (Escherichia coli [30]): 1 mg/L; IC50 [27]: 15 µM; MIC (Escherichia coli [31]): 4 mg/L

The remaining lines, values behind:

Structure (SMILES) | MIC (Pseudomonas aeruginosa [1]) | IC50 [3] | IC50 [5] | IC50 (Bacillus licheniformis) | MIC (Enterobacter cloacae [6]) | MIC (Citrobacter freundii [7]) | MIC (Enterobacter cloacae [9]) | MIC (Pseudomonas aeruginosa [12]) | IC50 (Beta-lactamase [18]) | IC50 (Beta-lactamase [20]) | IC50 [22] | IC50 (Beta-lactamase [24]) | IC50 [25] | IC50 (Beta-lactamase [26]) | IC50 [28] | also measured
CC(=O)/C=C\[C@@]1(C)[C@H](C(=O)O)N2C(=O)C[C@H]2S1(=O)=O |  | 10 µM | 0.42 µM | 3.9 µM |  |  | 2 mg/L | 32 mg/L |  |  |  |  |  |  |  | MIC [8]: 2 mg/L; MIC [10]: 0.25 mg/L; MIC (Citrobacter freundii [11]): 1 mg/L
C[C@]1(Cn2ccnn2)[C@H](C(=O)O)N2C(=O)C[C@H]2S1(=O)=O [TAZOBACTAM] |  |  |  |  |  |  |  |  |  |  |  |  |  |  |  | Ks (Citrobacter freundii [13]): 110 µM; IC50 (Beta-lactamase L1): 4000 µM; Ks (Escherichia coli [14]): 0.74 µM; Ks (Escherichia coli [15]): 325 µM; Ks (Escherichia coli [16]): 5 µM
C[C@]1(/C=C/C[n+]2ccccc2)[C@H](C(=O)O)N2C(=O)C[C@H]2S1(=O)=O |  |  |  |  |  |  | 8 mg/L | > 16 mg/L | 1.8 µM | 330 µM | > 10000 µM | 16 µM | 3.6 µM | 75 µM | 0.14 µM | MIC [17]: 0.5 mg/L; IC50 [19]: 297 µM; IC50 [21]: 15 µM; MIC [23]: 0.25 mg/L; IC50 [27]: 15 µM
CCOC(=O)/C=C\[C@@]1(C)[C@H](C(=O)O)N2C(=O)C[C@H]2S1(=O)=O |  |  |  |  |  |  | 8 mg/L | > 16 mg/L | 2.9 µM | 61 µM |  |  | 14 µM | 15 µM | 0.46 µM | MIC [32]: Not Active; MIC [23]: < 0.25 mg/L; MIC (Citrobacter freundii [33]): 4 mg/L
